PMC2649372 (Biochemistry, 2008)
Changes are numbered by the printed parent chain. Marks after values point to notes of the source that are not given here.

How the values were obtained:
[1] = target: T1, N128D mutant 5-HT3 receptor (mouse 5-HT3A subunit) (Mus musculus, UniProt P23979, N128D); test: Agonist-induced currents, voltage clamp electrophysiology in Xenopus oocytes; format: cell-based; details: N128D
T1 sequence (P23979 24-483 isoform P23979-2 N128D limits assumed): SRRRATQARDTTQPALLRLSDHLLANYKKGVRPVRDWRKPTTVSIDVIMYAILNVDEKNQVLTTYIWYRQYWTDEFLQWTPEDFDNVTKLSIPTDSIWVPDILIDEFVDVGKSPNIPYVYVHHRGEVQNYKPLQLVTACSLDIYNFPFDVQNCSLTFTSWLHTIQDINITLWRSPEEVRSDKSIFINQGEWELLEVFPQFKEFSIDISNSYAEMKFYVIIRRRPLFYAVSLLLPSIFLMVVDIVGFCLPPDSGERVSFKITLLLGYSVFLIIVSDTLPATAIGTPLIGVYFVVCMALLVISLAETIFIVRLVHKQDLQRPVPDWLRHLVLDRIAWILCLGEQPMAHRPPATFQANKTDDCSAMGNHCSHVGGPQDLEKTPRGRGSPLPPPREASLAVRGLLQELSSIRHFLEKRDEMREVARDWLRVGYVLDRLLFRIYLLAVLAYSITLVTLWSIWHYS

[2] = target: T2, N128R mutant 5-HT3 receptor (mouse 5-HT3A subunit) (Mus musculus, UniProt P23979, N128R); test: as above; format: cell-based; details: SR = small (<100 nA) responses
T2 sequence (P23979 24-483 isoform P23979-2 N128R limits assumed): T1 sequence (P23979 24-483 isoform P23979-2 N128D limits assumed) with D105R

[3] = target: N128-Nha mutant 5-HT3 receptor (mouse 5-HT3A subunit); test: Agonist-induced currents, voltage clamp electrophysiology in Xenopus oocytes; format: cell-based; details: SR = small (<100 nA) responses
In short: (§1)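 Mouse 5-HT3A receptor carrying Nha or Akp, introduced by nonsense suppression. Stage V-VI Xenopus oocytes were co-injected with 5 ng cRNA and 25 ng photodeprotected aminoacyl-tRNA. Controls received tRNA without an amino acid. At 24-72 h, agonist currents were recorded by two-electrode voltage clamp at -60 mV, 22-25 °C, in Ca-free ND96 (pH 7.5).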

[4] = target: E129A mutant 5-HT3 receptor (mouse 5-HT3A subunit) (Mus musculus, UniProt P23979, E129A); test: Agonist-induced currents, voltage clamp electrophysiology in Xenopus oocytes; format: cell-based; details: NR = no response
[5] = target: E129G mutant 5-HT3 receptor (mouse 5-HT3A subunit) (Mus musculus, UniProt P23979, E129G); test: as above; format: cell-based; details: NR = no response
[6] = target: E129K mutant 5-HT3 receptor (mouse 5-HT3A subunit) (Mus musculus, UniProt P23979, E129K); test: as above; format: cell-based; details: NR = no response
[7] = test system: Asn128 mutant 5-HT3 receptors (all except Ala and Val); test: Relative efficacy of mCPBG, voltage clamp electrophysiology in Xenopus oocytes; format: cell-based, mouse; details: Asn128 mutations
[8] = target: T3, N128-Akp mutant 5-HT3 receptor (mouse 5-HT3A subunit) (Mus musculus, UniProt Q6J1J7); test: Agonist-induced currents, voltage clamp electrophysiology in Xenopus oocytes; format: cell-based
T3 sequence (Q6J1J7 24-483): T1 sequence (P23979 24-483 isoform P23979-2 N128D limits assumed) with D105N, F436L
In short: as §1

[9] = target: E129Q mutant 5-HT3 receptor (mouse 5-HT3A subunit) (Mus musculus, UniProt P23979, E129Q); test: Agonist-induced currents, voltage clamp electrophysiology in Xenopus oocytes; format: cell-based; details: NR = no response
Sequence of E129Q mutant 5-HT3 receptor (mouse 5-HT3A subunit) (P23979 24-483 isoform P23979-2 E129Q limits assumed): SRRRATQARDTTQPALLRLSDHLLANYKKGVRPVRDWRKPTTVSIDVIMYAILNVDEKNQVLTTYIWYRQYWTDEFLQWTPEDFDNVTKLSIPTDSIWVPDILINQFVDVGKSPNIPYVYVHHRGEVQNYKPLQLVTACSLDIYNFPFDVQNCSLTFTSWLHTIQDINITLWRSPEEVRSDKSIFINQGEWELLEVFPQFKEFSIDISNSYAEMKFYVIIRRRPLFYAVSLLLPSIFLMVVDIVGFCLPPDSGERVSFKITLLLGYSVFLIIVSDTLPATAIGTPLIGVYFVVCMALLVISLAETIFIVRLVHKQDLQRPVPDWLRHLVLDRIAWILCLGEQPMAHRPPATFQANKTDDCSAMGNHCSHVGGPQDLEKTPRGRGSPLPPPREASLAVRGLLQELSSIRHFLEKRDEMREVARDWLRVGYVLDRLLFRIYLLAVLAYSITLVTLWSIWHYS

Sequence of E129G mutant 5-HT3 receptor (mouse 5-HT3A subunit) (P23979 24-483 isoform P23979-2 E129G limits assumed): as the sequence (P23979 24-483 isoform P23979-2 E129Q limits assumed) above, with Q106G counted along it
Sequence of E129K mutant 5-HT3 receptor (mouse 5-HT3A subunit) (P23979 24-483 isoform P23979-2 E129K limits assumed): as the sequence (P23979 24-483 isoform P23979-2 E129Q limits assumed) above, with Q106K counted along it
Sequence of E129A mutant 5-HT3 receptor (mouse 5-HT3A subunit) (P23979 24-489 E129A): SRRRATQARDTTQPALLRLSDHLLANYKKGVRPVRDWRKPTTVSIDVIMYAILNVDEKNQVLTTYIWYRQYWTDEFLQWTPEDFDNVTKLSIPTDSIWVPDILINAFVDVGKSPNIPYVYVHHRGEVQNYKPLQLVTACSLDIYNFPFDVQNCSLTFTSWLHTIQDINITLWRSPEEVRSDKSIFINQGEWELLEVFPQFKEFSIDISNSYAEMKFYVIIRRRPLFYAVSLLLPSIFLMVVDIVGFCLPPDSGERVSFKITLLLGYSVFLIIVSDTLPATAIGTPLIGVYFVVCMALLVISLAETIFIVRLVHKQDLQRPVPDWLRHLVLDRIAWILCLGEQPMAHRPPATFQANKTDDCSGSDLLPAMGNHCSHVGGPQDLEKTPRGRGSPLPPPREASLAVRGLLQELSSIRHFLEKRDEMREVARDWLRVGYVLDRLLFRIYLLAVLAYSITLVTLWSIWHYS

| EC50 [1] | pEC50 ([1]; SR = small (<100 nA) responses) | EC50 [2] | nH (Hill coefficient) [2] | pEC50 [2] | EC50 [3] | nH (Hill coefficient) [3] | pEC50 [3] | EC50 [4] | EC50 [5] | EC50 [6] | increase of mCPBG Rmax compared to that of WT [7] | Compound | nH (Hill coefficient) [1] | EC50 [8] | nH (Hill coefficient) [8] | pEC50 [8] | nH (Hill coefficient) [9] |
| --- | --- | --- | --- | --- | --- | --- | --- | --- | --- | --- | --- | --- | --- | --- | --- | --- | --- |
| 0.27 µM | 6.56 ± 0.03 | 7.3 µM | 1.93 ± 0.16 | 5.14 ± 0.02 ^b | 2.8 µM | 2.18 ± 0.23 | 5.55 ± 0.02 ^b | > 100 µM | > 100 µM | > 100 µM | 2−19 fold | N=C(N)NC(=N)Nc1cccc(Cl)c1 [mCPBG, m-chlorophenylbiguanide] | 1.54 ± 0.15 | – | – | – | – |
| – | – | – | – | – | – | – | – | – | – | – | – | NCCc1c[nH]c2ccc(O)cc12 [5-HT, 5-hydroxytryptamine] | 1.63 ± 0.08 ^b | 4.6 µM | 1.49 ± 0.06 ^b | 5.33 ± 0.01 ^b | 1.55 ± 0.07 ^b |
